Assay outcomes (PubChem)
BB579 growth dn – reduces growth of yeast BB579 in restrictive medium | S. cerevisiae BB579 growth, OD615, 48 h | inhibition, % at 10 µM | actives 0.51% (n = 140,000);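 active = inhibition above a set limit, 3 SD over the mean compound inhibition, cut at about 44% in these data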
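Detection: OD615 turbidity measurement; Material: Saccharomyces cerevisiae DeaD strain BB579, replicative lifespan model yeast; Timing: 48 h exposure, 30 °C; Doses: single 10 µM dose; Medium: CSMM-D restrictive synthetic medium containing dextrose (glucose); Controls: amphotericin B at 10 µg/mL as positive control.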
Measles CPE – protection of cells from measles virus; protection (pct of control), % at 4 µM; actives 1.5% (n = 140,000); Measles virus-infected cells, CPE protection, absorbance; in the data active = protection mostly above about 24%, no sharp cut-off; inactive = mostly below about 26%
Yeast lifespan up – extends the lifespan of yeast. actives 0.68% (n = 130,000). AID 775. S. cerevisiae growth with nicotinamide, OD615; deaD strain in restrictive glucose medium. inhibition of the nicotinamide effect, % at 10 µM;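 active = inhibition above a set limit, placed 3 SD over the median of all compounds, cut at about 26% in these data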;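 also: 0% = nicotinamide-treated wells and 100% = cells grown without nicotinamide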
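Material: Modified budding yeast, DeaD strain | Medium: Restrictive glucose medium | Probe or stimulus: 1.5 mM nicotinamide | Dosing: Single dose 10 µM compound, 0.25% DMSO | Times: 48 h at 30 °C | Technique: OD615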
RAM network inh – blocks the yeast RAM network. inhibition, % at 50 µM. AID 868. S. cerevisiae dse1pr::URA3 reporter, 5-FOA growth OD615, 2 d; analog-sensitive cbk1-as2 kinase mutant strain. actives 1.8% (n = 190,000);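 active = inhibition above a set limit, 3 SD over mean compound inhibition, cut at about 8.4% in these data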;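 also: 0% = DMSO-only wells with no growth and 100% = 10 µM 1-NA-PP1 full growth; inhibition rescues growth on 5-FOA so higher OD means more RAM inhibition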
Phagocyt inh – inhibitors of macrophage phagocytosis; J774A.1 macrophage IgG-bead phagocytosis, imaging; inhibition, % at 5 µM; actives 0.07% (n = 110,000); AID 1029;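 active = inhibition above the mean of the plate negative controls plus 5 SD, cut at about 13% in these data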;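 also: phagocytic index as fraction of beads internalized from green versus red external bead signal; plate controls were DMSO negative control for no effect and cytochalasin-D positive control for full effect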
* marks the source's active call; other numbers are inactive results; . = no result shown. In the library only some 3.6% were active in any assay of this set; here they are far more common.

SMILES	BB579 growth dn	Measles CPE	Yeast lifespan up	RAM network inh	Phagocyt inh
COc1ccc(OC)c(NC(=O)c2cc3c(Cl)nc4ccccc4c3s2)c1	-31	8	5	9.9*	-2
C=CCN1C(=O)C(CC(=O)O)SC1=Nc1ccc(C(=O)O)cc1 (stereo not given)	.	.	.	0	.
CCN(CC)S(=O)(=O)c1ccc(N2CCOCC2)c(NC(=O)c2c3c(nc4ccccc24)CCC3)c1	-13	6	-2	5	-10
CCN(CC)C(=O)CSc1nnc(-c2ccccc2)c(-c2ccccc2)n1	-16	8	15	3	-4
Cc1ccccc1SCC(=O)OCC(=O)Nc1sccc1C(N)=O	-36	46*	-5	0	.
Cc1cccc(C(=O)NC(=S)NNC(=O)c2cccs2)c1	49*	4	10	-1	-1
CC12CCC(C(=O)Nc3ccccc3Cl)(C(Br)C1=O)C2(C)C (stereo not given)	-9	36*	4	2	-1
CCN(CC)C(=O)C1=C(C)Nc2nnnn2C1c1cccnc1 (stereo not given)	-7	29*	-5	1	2
CCCCOC(=O)Nc1nnc(CCc2ccccc2)s1	-19	51*	-8	5	0
CCC(=O)OCC(=O)Nc1cc(C)c(C)cc1[N+](=O)[O-]	-1	6	-6	1	-5
O=C(Cc1ccc(Cl)cc1)NC(=S)Nc1ccccc1N1CCOCC1	-25	11	-1	4	-9
CCCCOC(=O)CSc1nc2c(c(=O)[nH]c(=O)n2C)n1C/C=C(\C)Cl	-13	10	87*	4	3
Cc1cc(NC(=O)CN2C(=O)S/C(=C\c3ccccc3)C2=O)no1	-5	31*	-1	2	.
Cc1c(C(=O)NN2CCOCC2)oc2ccccc12	.	.	.	3	.
O=C(O)CCN1C(=O)c2ccc(Oc3ccc4c(c3)C(=O)N(CCC(=O)O)C4=O)cc2C1=O	-48	21	-6	10*	0
O=C(OCC#CCSc1nnc(-c2ccc(Br)cc2)o1)c1ccco1	-38	10	5	10*	-2
COc1ccc([N+](=O)[O-])cc1NC(=O)CSCc1ccc(Br)cc1	-41	9	-2	11*	-8
O=C(CNC(=O)c1cccs1)OCC(=O)c1ccccc1Cl	.	.	.	3	.
COc1ccc(N/C=C\C(=O)c2ccc3c(c2)OCO3)cc1	-82	13	-6	6	.
COc1ccc2c(c1)SCC/C2=C\CN1C(=O)CCC1=O	-19	5	-4	1	-2
O=C(CSCc1cnn(-c2ccccc2)c1-n1cccc1)NCc1ccc2c(c1)OCO2	-42	14	-1	11*	.
O=C1SC(SCc2ccccc2)=N/C1=C\c1ccc(C(=O)O)cc1	.	.	.	2	.
COc1ccc(CNC(=O)COC(=O)CCCOc2ccc(Cl)cc2Cl)cc1	-15	3	-3	9.6*	-7
C/C(=N\OC(=O)C1CC1)C1CC1c1ccc(F)cc1 (stereo not given)	.	.	.	-1	.
CCn1c(SCC(=O)Nc2nc3ccc(C)cc3s2)nc2c(c1=O)SC(C)C2 (stereo not given)	-64	6	21	10*	.
SMILES	BB579 growth dn	Measles CPE	Yeast lifespan up	RAM network inh	Phagocyt inh
O=C(CNC(=S)N(Cc1ccccc1)Cc1ccccc1F)NCc1ccccc1	.	.	.	7	.
COc1ccc(NC(=O)Cn2cccc2)cc1Cl	-60	41*	-11	1	-2
O=C(Nc1nnc(SCC(=O)N2CCOCC2)s1)c1ccccc1	1	4	4	2	0
CC(=O)N1C(=O)c2cccc3cccc(c23)C(=O)N1C(C)=O	-24	54*	-17	1	0
CN=Cc1nc(-c2ccccc2)oc1O	-4	18	.	0	.
N#C/C(=C\c1cccc(Cl)c1)c1n[nH]c(Cn2cncn2)n1	-27	2	-12	1	1
Clc1ccc(C2=CSC3=NCCN23)cc1Cl	10	54*	-11	1	-3
C[C@]12C=CC(=O)C=C1CCC1C3CC[C@](O)(C(=O)CO)[C@@]3(C)CC3OC312 (stereo not given in full)	-48	42*	6	1	1
CCOc1ccc(Nc2nnc(Cc3ccc(OC)cc3)c(=O)[nH]2)cc1	.	.	.	0	.
COc1ccc(OCC(=O)Nc2sc3c(c2C(=O)NCC2CCCO2)CCC3)cc1 (stereo not given)	-12	3	3	9.0*	.
Cc1cc(C)c(-c2csc(NC(=O)c3n[nH]c(=O)c4ccccc34)n2)c(C)c1	-26	62*	8	5	-9
Nc1ccc2oc(-c3ccccc3Cl)cc(=O)c2c1O	-38	5	-8	0	.
CCCN1C2=NCCN2c2ccccc21	-7	45*	-8	0	0
c1ccc(C2=Nn3c(nnc3-c3ccco3)SC2)cc1	.	.	.	9.3*	.
COc1ccc(N2C(=O)C(CC(=O)Nc3ccccc3)N(Cc3ccccn3)C2=S)cc1 (stereo not given)	.	.	.	0	.
O=C(O)CSc1nc(C(F)(F)F)cc(=O)n1-c1ccccc1	-10	49*	-9	1	.
CCN(CC)C(=O)c1sc2nc(-c3cccs3)cc(-c3ccc(Cl)cc3)c2c1N	-63	4	3	9.2*	.
CC(=O)N1N=C(c2ccc(Cl)cc2)OC1(C)C	48*	12	23	1	-11
O=S(=O)(c1ccc2nc(COc3ccc(Cl)cc3Cl)[nH]c2c1)N1CCOCC1	-43	53*	-17	6	0
CCn1ncc(/C=N/NC(=O)c2ccc3c(c2)OCO3)c1C	-11	20	120*	1	6
CCN1/C(=C(\O)c2ccccc2)C(=O)c2ccccc2S1(=O)=O	100*	19	-25	-2	9
O=C(NC(=S)Nc1nc2c(ccc3ccccc32)s1)c1cccs1	-46	14	2	5	-9
Cc1ccc(NC(=O)CCn2cccc2)cc1C	-26	4	-14	1	0
Cc1ccc(S(=O)(=O)N2CCN(C(=O)c3ccccc3)CC2)cc1	5	3	-10	0	0
COc1ccc(OCCSc2nnc(C(C)NC(=O)c3ccccc3F)n2C)cc1 (stereo not given)	.	.	.	-1	.
SMILES	BB579 growth dn	Measles CPE	Yeast lifespan up	RAM network inh	Phagocyt inh
O=C(COc1cccc2ccccc12)NCc1cccnc1	.	.	.	2	.
C/C(=N\NC(=O)c1ccc(CSc2cccc3cccnc23)cc1)C1CCCCC1	71*	12	-4	1	2
Cn1cc(CN2CCN(Cc3ccccc3)CC2)c(-c2cccc(Cl)c2)n1	.	.	.	3	.
O=C(c1ccc(Cl)nc1)N1CCc2ccccc2C1	-45	12	-14	1	-1
COC(=O)c1sccc1NC(=O)c1csc(C)c1	-11	25*	-25	1	0
COc1cc(S(=O)(=O)N2CCCCC2)ccc1NC(C)=O	14	52*	-11	0	-2
COc1cccc(/C=C/C(=O)NCc2cn3cc(Cl)ccc3n2)c1OC	.	.	.	1	.
